Experimental data reported in ChEMBL document CHEMBL4261600 (Eur J Med Chem, 2018).
Calls of active or inactive are those of the source.

Assays:
[1] = target: Cyclin-dependent kinase 7 (Homo sapiens) (UniProt P50613); assay: Inhibition of CDK7 in human HL60 cells assessed as decrease in RNA polymerase 2 phosphorylation at Ser 5 residues up to 3 uM after 2 hrs by immunoblotting analysis; assay type: cell-based
[2] = MRT (0 to t) in beagle dog at 10 mg/kg, po by LC-MS/MS analysis; assay type: ADME, organism-based, Canis lupus familiaris; conditions: in vivo
[3] = target: Activin receptor type-1-like (Homo sapiens) (UniProt P37023); assay: Binding affinity to wild-type human ACVRL1 (L164 to Q503 residues) expressed in bacterial expression system assessed as remaining unbound target protein level at 1000 nM by Kinomescan method relative to control
Outline: (§1)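 Single-point competition binding screen across a panel of 468 kinases and mutants, with the inhibitor at 1 μM. Binding is read out as percent of a DMSO control, and targets below 1 percent control were classed as strong binders.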

[4] = target: Aurora kinase C (Homo sapiens) (UniProt Q9UQB9); assay: Binding affinity to wild-type human full length AURKC (M1 to S275 residues) expressed in bacterial expression system assessed as remaining unbound target protein level at 1000 nM by Kinomescan method relative to control; outline: as §1
Aurora kinase C (Homo sapiens), sequence (Q9UQB9 whole entry, the tested form may be a part): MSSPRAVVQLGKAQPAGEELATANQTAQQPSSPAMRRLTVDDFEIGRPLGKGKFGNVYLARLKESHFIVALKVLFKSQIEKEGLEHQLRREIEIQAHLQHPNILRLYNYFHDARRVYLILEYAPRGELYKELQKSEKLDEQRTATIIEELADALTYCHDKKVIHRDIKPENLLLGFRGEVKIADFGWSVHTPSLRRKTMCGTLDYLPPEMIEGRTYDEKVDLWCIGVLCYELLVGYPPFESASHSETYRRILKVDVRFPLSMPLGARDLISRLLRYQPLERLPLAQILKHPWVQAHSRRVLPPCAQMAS

[5] = target: Calcium/calmodulin-dependent protein kinase type 1 (Homo sapiens) (UniProt Q14012); assay: Binding affinity to wild-type human full length CAMK1 (M1 to L370 residues) expressed in bacterial expression system assessed as remaining unbound target protein level at 1000 nM by Kinomescan method relative to control; outline: as §1
Calcium/calmodulin-dependent protein kinase type 1 (Homo sapiens), sequence (Q14012 whole entry, looked up, the tested form may be a part): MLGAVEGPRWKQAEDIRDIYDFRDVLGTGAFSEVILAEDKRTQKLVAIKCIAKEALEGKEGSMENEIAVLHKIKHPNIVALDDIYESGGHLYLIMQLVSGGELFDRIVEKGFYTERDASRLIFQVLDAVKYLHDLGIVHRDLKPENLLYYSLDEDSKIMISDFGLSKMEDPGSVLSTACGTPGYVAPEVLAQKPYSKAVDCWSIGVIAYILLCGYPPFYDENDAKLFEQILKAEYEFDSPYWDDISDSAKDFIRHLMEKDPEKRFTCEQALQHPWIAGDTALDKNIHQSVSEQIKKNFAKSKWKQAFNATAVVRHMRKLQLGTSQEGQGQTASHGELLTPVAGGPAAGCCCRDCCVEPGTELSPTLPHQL

[6] = target: Calcium/calmodulin-dependent protein kinase type II subunit beta (Homo sapiens) (UniProt Q13554); assay: Binding affinity to wild-type human partial length CAMK2B (M1 to Q380 residues) expressed in bacterial expression system assessed as remaining unbound target protein level at 1000 nM by Kinomescan method relative to control
Outline: (§2)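 Profiled in a KINOMEscan binding panel with the inhibitor at a single concentration of 1 μM. Binding to each kinase was read out as percent of control, relative to a DMSO control. Strong binders were defined as those with a percent control value below 1.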

[7] = target: Serine/threonine-protein kinase DCLK2 (Homo sapiens) (UniProt Q8N568); assay: Binding affinity to wild-type human partial length DCAMKL2 (K273 to V664 residues) expressed in bacterial expression system assessed as remaining unbound target protein level at 1000 nM by Kinomescan method relative to control
[8] = target: Mitogen-activated protein kinase 4 (Homo sapiens) (UniProt P31152); assay: Binding affinity to wild-type human partial length ERK4 (M1 to L365 residues) expressed in bacterial expression system assessed as remaining unbound target protein level at 1000 nM by Kinomescan method relative to control
Outline: (§3)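 KINOMEscan binding panel of 468 kinases/mutants. Inhibitor was tested at a single concentration of 1 μM. Binding is reported as percent of control, defined relative to a DMSO control.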

[9] = target: Mitogen-activated protein kinase 15 (Homo sapiens) (UniProt Q8TD08); assay: Binding affinity to wild-type human partial length ERK8 (M1 to P437 residues) expressed in bacterial expression system assessed as remaining unbound target protein level at 1000 nM by Kinomescan method relative to control; outline: as §3
[10] = test system: Receptor-type tyrosine-protein kinase FLT3 (Homo sapiens), P36888 [N841I]; assay: Binding affinity to human partial length FLT3 N841I mutant (V592 to Y969 residues) expressed in bacterial expression system assessed as remaining unbound target protein level at 1000 nM by Kinomescan method relative to control
Outline: (§4)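 KINOMEscan competition-binding profiling across the panel of 468 kinases and mutants, with inhibitor tested at 1 μM. Binding is expressed as percent of control, with DMSO as the reference control.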

[11] = test system: eIF-2-alpha kinase GCN2 (Homo sapiens), Q9P2K8 [S808G]; assay: Binding affinity to wild-type human partial length GCN2 kinase domain 2 (R585 to T1018 residues) S808G mutant expressed in bacterial expression system assessed as remaining unbound target protein level at 1000 nM by Kinomescan method relative to control
[12] = target: Interleukin-1 receptor-associated kinase 4 (Homo sapiens) (UniProt Q9NWZ3); assay: Binding affinity to wild-type human partial length IRAK4 (M1 to S460 residues) expressed in mammalian expression system assessed as remaining unbound target protein level at 1000 nM by Kinomescan method relative to control; outline: as §3
Interleukin-1 receptor-associated kinase 4 (Homo sapiens), sequence (Q9NWZ3 whole entry, the tested form may be a part): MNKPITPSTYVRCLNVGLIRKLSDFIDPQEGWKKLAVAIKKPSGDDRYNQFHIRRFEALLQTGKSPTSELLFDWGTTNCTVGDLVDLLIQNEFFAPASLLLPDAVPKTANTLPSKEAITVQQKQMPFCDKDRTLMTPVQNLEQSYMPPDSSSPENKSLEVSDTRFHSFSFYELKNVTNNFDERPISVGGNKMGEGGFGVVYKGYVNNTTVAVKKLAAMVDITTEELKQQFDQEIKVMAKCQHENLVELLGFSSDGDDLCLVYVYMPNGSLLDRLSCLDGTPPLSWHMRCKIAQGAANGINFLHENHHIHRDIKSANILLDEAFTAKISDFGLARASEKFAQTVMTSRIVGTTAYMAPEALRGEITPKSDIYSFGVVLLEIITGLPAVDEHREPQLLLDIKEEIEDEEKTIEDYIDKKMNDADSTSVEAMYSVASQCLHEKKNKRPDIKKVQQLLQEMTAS

[13] = target: Mitogen-activated protein kinase 9 (Homo sapiens) (UniProt P45984); assay: Binding affinity to wild-type human full length JNK2 (M1 to Q382 residues) expressed in mammalian expression system assessed as remaining unbound target protein level at 1000 nM by Kinomescan method relative to control
Mitogen-activated protein kinase 9 (Homo sapiens), sequence (P45984 whole entry, looked up, the tested form may be a part): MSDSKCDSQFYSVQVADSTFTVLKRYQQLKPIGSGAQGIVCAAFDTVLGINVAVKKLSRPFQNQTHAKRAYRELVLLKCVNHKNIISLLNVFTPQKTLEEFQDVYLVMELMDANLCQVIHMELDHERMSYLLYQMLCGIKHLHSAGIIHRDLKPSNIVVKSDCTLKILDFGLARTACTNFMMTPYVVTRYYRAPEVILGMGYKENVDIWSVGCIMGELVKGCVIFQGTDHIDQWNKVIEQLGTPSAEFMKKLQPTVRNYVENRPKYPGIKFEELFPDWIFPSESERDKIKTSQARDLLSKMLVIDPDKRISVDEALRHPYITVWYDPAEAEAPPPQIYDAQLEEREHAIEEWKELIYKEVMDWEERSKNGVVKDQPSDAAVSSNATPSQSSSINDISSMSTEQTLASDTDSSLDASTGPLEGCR
Outline: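 KINOMEscan competition binding profile across a panel of 468 kinases and mutants, with the inhibitor tested at a single concentration of 1 μM. Binding is reported as percent of control, meaning signal relative to a DMSO control.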

[14] = target: Leucine-rich repeat serine/threonine-protein kinase 2 (Homo sapiens) (UniProt Q5S007); assay: Binding affinity to wild-type human partial length LRRK2 (H970 to E2527 residues) expressed in mammalian expression system assessed as remaining unbound target protein level at 1000 nM by Kinomescan method relative to control
Leucine-rich repeat serine/threonine-protein kinase 2 (Homo sapiens), sequence (Q5S007 whole entry, the tested form may be a part): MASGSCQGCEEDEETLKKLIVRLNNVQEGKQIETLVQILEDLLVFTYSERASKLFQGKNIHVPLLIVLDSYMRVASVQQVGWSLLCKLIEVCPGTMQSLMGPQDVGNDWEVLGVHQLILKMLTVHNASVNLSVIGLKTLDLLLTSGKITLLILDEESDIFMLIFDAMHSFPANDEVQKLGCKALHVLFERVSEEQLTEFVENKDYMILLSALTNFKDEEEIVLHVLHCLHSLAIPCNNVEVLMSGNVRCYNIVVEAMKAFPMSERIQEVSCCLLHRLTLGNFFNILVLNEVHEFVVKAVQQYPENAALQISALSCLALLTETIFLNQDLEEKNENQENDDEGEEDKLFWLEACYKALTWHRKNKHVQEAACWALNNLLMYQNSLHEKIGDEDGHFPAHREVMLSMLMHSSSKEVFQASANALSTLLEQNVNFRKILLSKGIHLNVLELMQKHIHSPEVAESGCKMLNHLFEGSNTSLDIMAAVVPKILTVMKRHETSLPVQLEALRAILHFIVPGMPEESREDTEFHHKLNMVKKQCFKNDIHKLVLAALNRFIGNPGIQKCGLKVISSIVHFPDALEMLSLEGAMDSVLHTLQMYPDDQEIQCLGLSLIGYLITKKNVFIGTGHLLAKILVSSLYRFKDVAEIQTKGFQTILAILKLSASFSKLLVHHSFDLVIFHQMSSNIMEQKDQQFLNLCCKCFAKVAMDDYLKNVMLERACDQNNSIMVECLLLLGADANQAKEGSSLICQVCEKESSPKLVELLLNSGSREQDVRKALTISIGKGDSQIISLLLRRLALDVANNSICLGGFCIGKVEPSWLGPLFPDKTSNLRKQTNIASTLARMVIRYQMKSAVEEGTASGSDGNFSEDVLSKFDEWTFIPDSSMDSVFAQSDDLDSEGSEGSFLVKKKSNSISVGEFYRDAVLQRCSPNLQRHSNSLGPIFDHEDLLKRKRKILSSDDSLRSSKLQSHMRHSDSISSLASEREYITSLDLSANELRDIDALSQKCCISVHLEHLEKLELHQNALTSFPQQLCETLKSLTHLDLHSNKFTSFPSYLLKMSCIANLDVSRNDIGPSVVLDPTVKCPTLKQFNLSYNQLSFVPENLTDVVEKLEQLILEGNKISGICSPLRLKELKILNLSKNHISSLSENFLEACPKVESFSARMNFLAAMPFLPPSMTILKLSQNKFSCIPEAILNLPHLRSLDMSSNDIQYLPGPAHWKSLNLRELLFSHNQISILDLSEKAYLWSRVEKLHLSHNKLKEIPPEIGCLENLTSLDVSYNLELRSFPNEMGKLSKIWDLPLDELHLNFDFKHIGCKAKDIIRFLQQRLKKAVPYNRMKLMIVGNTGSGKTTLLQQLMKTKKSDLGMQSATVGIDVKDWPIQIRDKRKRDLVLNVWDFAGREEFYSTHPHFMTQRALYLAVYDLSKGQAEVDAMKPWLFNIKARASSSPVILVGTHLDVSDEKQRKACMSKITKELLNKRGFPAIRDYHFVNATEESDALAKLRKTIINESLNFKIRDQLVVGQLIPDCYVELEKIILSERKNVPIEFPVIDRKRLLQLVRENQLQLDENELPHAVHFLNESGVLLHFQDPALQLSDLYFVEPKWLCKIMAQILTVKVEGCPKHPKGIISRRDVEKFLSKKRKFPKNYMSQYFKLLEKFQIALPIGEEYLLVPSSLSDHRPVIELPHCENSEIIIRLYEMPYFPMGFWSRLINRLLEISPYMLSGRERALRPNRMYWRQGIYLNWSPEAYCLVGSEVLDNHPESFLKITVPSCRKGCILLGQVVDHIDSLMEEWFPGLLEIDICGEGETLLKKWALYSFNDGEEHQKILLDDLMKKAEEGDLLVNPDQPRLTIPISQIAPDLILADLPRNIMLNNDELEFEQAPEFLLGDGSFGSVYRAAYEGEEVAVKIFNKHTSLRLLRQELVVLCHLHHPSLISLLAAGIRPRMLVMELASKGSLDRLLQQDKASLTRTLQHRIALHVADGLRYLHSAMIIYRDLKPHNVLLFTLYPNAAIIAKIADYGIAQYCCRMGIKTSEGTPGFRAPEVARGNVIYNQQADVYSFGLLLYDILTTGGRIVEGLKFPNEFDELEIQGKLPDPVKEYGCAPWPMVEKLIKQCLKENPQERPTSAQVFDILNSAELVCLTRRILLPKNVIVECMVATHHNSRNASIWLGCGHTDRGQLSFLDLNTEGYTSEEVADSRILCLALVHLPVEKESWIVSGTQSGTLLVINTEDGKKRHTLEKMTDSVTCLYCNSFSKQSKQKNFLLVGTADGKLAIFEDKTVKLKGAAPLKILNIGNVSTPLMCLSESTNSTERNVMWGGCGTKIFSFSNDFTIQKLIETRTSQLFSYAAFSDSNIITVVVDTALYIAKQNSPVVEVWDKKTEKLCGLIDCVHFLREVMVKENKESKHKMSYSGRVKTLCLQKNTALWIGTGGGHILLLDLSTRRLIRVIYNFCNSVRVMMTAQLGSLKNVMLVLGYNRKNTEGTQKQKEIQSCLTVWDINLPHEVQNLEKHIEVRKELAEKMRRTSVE

[15] = target: MAP/microtubule affinity-regulating kinase 4 (Homo sapiens) (UniProt Q96L34); assay: Binding affinity to wild-type human partial length MARK4 (K29 to G340 residues) expressed in bacterial expression system assessed as remaining unbound target protein level at 1000 nM by Kinomescan method relative to control
[16] = target: Phosphatidylinositol 4-kinase beta (Homo sapiens) (UniProt Q9UBF8); assay: Binding affinity to wild-type human full length PIK4CB (M1 to M828 residues) expressed in mammalian expression system assessed as remaining unbound target protein level at 1000 nM by Kinomescan method relative to control; outline: as §2
Phosphatidylinositol 4-kinase beta (Homo sapiens), sequence (Q9UBF8 2-816 limits assumed): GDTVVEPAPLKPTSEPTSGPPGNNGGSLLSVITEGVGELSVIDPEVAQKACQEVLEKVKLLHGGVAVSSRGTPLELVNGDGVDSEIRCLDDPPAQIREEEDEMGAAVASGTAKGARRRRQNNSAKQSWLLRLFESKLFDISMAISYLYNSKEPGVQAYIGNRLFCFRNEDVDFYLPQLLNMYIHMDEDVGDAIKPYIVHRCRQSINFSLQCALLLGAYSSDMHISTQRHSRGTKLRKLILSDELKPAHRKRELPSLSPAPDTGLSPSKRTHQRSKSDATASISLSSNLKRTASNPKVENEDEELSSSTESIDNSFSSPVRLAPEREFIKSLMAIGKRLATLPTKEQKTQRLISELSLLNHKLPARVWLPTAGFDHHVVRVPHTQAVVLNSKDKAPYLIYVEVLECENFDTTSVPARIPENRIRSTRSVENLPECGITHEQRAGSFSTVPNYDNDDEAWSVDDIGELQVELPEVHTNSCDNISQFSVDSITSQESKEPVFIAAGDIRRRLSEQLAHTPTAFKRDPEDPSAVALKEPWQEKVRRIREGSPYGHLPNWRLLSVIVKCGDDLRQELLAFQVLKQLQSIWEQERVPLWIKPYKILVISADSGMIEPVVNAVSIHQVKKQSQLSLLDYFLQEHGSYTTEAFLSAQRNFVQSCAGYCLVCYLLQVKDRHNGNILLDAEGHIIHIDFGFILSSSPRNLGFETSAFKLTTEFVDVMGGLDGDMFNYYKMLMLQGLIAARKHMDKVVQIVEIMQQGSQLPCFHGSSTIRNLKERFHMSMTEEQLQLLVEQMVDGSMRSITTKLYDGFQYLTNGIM

[17] = target: Serine/threonine-protein kinase PLK4 (Homo sapiens) (UniProt O00444); assay: Binding affinity to wild-type human partial length PLK4 (M1 to S273 residues) expressed in mammalian expression system assessed as remaining unbound target protein level at 1000 nM by Kinomescan method relative to control
[18] = test system: Proto-oncogene tyrosine-protein kinase receptor Ret (Homo sapiens), P07949 [M918T]; assay: Binding affinity to human partial length RET M918T mutant (E713 to D1014 residues) expressed in bacterial expression system assessed as remaining unbound target protein level at 1000 nM by Kinomescan method relative to control; outline: as §4
[19] = target: Uncharacterized serine/threonine-protein kinase SBK3 (Homo sapiens) (UniProt P0C264); assay: Binding affinity to wild-type human partial length SgK110 (L22 to R329 residues) expressed in bacterial expression system assessed as remaining unbound target protein level at 1000 nM by Kinomescan method relative to control
[20] = target: Serine/threonine-protein kinase tousled-like 2 (Homo sapiens) (UniProt Q86UE8); assay: Binding affinity to wild-type human partial length TLK2 (E424 to N749 residues) expressed in bacterial expression system assessed as remaining unbound target protein level at 1000 nM by Kinomescan method relative to control
[21] = target: Cyclin-dependent kinase 14/Cyclin-Y (Homo sapiens, UniProt O94921); assay: Inhibition of recombinant GST-tagged human full length CDK14/cyclin Y (2 to end residues); assay type: protein-complex assay

COCCN[C@H]1CC[C@H](Nc2cc(-c3csc(NCC4(C#N)CCOCC4)n3)c(Cl)cn2)CC1
inhibition [1]: inactive
MRT last [2]: 3.59 h
Activity [3]: 100%
Activity [4]: 100%
Activity [5]: 89%
Activity [6]: 100%
Activity [7]: 96%
Activity [8]: 99%
Activity [9]: 86%
Activity [10]: 83%
Activity [11]: 78%
Activity [12]: 81%
Activity [13]: 8.2%
Activity [14]: 100%
Activity [15]: 87%
Activity [16]: 100%
Activity [17]: 100%
Activity [18]: 90%
Activity [19]: 89%
Activity [20]: 99%
IC50 [21]: 1.68 µM
